From ChEMBL document CHEMBL3774376, “Synthesis, and anticonvulsant activity of new amides derived from 3-methyl- or 3-ethyl-3-methyl-2,5-dioxo-pyrrolidin-1-yl-acetic acids” (Bioorg Med Chem, 2016) come the findings set out here.

Series [1] has as its system Mus musculus. Briefly: Neurotoxicity in CD1 albino mouse assessed as acute motor impairment at 300 mg/kg, ip measured after 0.5 hrs by rotarod test. The conditions noted are these: in vivo. The class given is toxicity, organism-based. Put shortly: (§1)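 Male CD-1 mice given 30, 100 or 300 mg/kg ip in 0.5% methylcellulose, tested at 0.5 and 4 h. Motor impairment was scored as failure to keep balance for at least 1 min on a rod rotating at 10 rpm. Minimum dose causing impairment reported.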

Series [2] concerns Mus musculus. The series can be described thus: Neurotoxicity in CD1 albino mouse assessed as acute motor impairment at 300 mg/kg, ip after 4 hrs by rotarod test. The conditions noted are these: in vivo. The class given is toxicity, organism-based. The procedure, abridged:
as §1

Series [3] concerns Mus musculus. Briefly: Anticonvulsant activity in ip dosed CD1 albino mouse assessed as time to peak effect. Format: functional. The procedure, abridged: (§2)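 Quantitation in male CD-1 mice dosed ip at the previously estimated time of peak effect. Seizures were induced by MES or by sc pentylenetetrazole 85 mg/kg; rotarod at 10 rpm assessed motor impairment. Groups of six, at least three doses giving 10-90% effect.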

In series [4] the test system is Mus musculus. The series can be described thus: Anticonvulsant activity in ip dosed CD1 albino mouse assessed as protection against subcutaneous pentylenetetrazole-induced seizures. The class given is functional. The procedure, abridged: as §2
Series [5] in a line: Neurotoxicity in ip dosed CD1 albino mouse assessed as acute motor impairment by rotarod test. Format: toxicity, organism-based. The conditions noted are these: in vivo. The procedure, abridged:
as §2

The species entered for series [6] is Mus musculus. Briefly: Protection index, ratio of TD50 for CD1 albino mouse to ED50 for protection against maximal electroshock-induced seizures in CD1 albino mouse. The procedure, abridged:
as §2

Series [7] deals with Mus musculus. Briefly: Protection index, ratio of TD50 for CD1 albino mouse to ED50 for protection against subcutaneous pentylenetetrazole-induced seizures in CD1 albino mouse. Put shortly: as §2
The test system of series [8] is Mus musculus. Briefly: Antinociceptive activity in CD1 albino mouse assessed as reduction of formalin-induced licking response in neurogenic phase at 75.60 mg/kg, ip preincubated for 4 hrs measured after 5 mins. More on the design: scale not given: the % may be the effect or the level left. Format: functional.
Series [9] has as its system Mus musculus. Briefly: Antinociceptive activity in CD1 albino mouse assessed as reduction of formalin-induced licking response in inflammatory phase at 75.60 mg/kg, ip preincubated for 4 hrs measured after 15 to 20 mins. The class given is functional. More on the design: scale not given: the % may be the effect or the level left.
Series [10] concerns Mus musculus. Briefly: Antinociceptive activity in CD1 albino mouse assessed as reduction of formalin-induced licking response in inflammatory phase at 75.60 mg/kg, ip preincubated for 4 hrs measured after 20 to 25 mins. The class given is functional. More on the design: scale not given: the % may be the effect or the level left.
The test system of series [11] is Mus musculus. The series can be described thus: Antinociceptive activity in CD1 albino mouse assessed as reduction of formalin-induced licking response in inflammatory phase at 75.60 mg/kg, ip preincubated for 4 hrs measured after 25 to 30 mins. Further details: scale not given: the % may be the effect or the level left. The class given is functional.
The subject of series [12] is Mus musculus. Briefly: Local anesthetic activity in CD1 albino mouse assessed prolongation of time reaction at 2 % concentration after 20 secs by tail immersion test relative to vehicle control. Format: functional. Put shortly: (§3)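 Compound at 1 or 2% in 0.5% methylcellulose, injected sc (0.2 ml) about 1 cm from the tail root of male CD-1 mice. After 15 min, the distal 3 cm of the tail was immersed in 50 ± 0.5 °C water and withdrawal time measured, cut off at 20 s. n=8; mean ± SEM; % prolongation relative to vehicle.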

The species named for another series is Rattus norvegicus. The series can be described thus: Displacement of [3H]BTX from voltage-sensitive Na+ channel site 2 in rat cerebral cortex synaptoneurosomes at 100 uM after 60 mins by liquid scintillation spectroscopic analysis. Format: tissue-based. Put shortly: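 Cerebral cortex synaptoneurosomes from rat, tested at 100 µM for inhibition of specific [3H]BTX binding to the voltage-sensitive Na+ channel site 2. Reported as % inhibition of control specific binding; run commercially.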

Series [13] concerns Mus musculus. Briefly: Anticonvulsant activity in ip dosed CD1 albino mouse assessed as protection against maximal electroshock-induced seizures. Format: functional.
Series [14] concerns Mus musculus. The series can be described thus: Anticonvulsant activity in CD1 albino mouse assessed as protection against maximal electroshock-induced seizures at 100 to 300 mg/kg, ip after 0.5 hrs. The class given is functional. The note with it: read-out: MED.
Series [15] relates to Mus musculus. The series can be described thus: Anticonvulsant activity in CD1 albino mouse assessed as protection against maximal electroshock-induced seizures at 100 to 300 mg/kg, ip after 4 hrs. The class given is functional. The conditions noted are these: read-out: MED.
For series [16], the system named is Mus musculus. The series can be described thus: Anticonvulsant activity in CD1 albino mouse assessed as protection against subcutaneous pentylenetetrazole-induced seizures at 100 to 300 mg/kg, ip after 0.5 hrs. The class given is functional. The conditions noted are these: CD1, 0.5 h, read-out: MED. The procedure, abridged:
(§4)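 Male CD-1 mice (16-26 g), compounds ip in 0.5% methylcellulose/water at 30, 100 or 300 mg/kg, 3-4 per group. At 0.5 or 4 h, pentylenetetrazole 85 mg/kg was injected sc. Protection was absence of clonic convulsions (at least 5 s) over a 30 min observation. Minimum active dose recorded.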

Series [17] relates to Mus musculus. The series can be described thus: Anticonvulsant activity in CD1 albino mouse assessed as protection against subcutaneous pentylenetetrazole-induced seizures at 100 to 300 mg/kg, ip after 4 hrs. The conditions noted are these: CD1, 4 h, read-out: MED. Format: functional. Put shortly:
as §4

In series [18] the test system is Mus musculus. The series can be described thus: Neurotoxicity in CD1 albino mouse assessed as acute motor impairment at 100 to 300 mg/kg, ip after 4 hrs by rotarod test. The class given is toxicity, organism-based. The conditions noted are these: in vivo. Put shortly: as §1
Series [19] relates to Mus musculus. Briefly: Antinociceptive activity in CD1 albino mouse assessed as reduction of formalin-induced licking response in neurogenic phase at 32.08 mg/kg, ip preincubated for 4 hrs measured after 5 mins. The class given is functional. Further details: scale not given: the % may be the effect or the level left.
In series [20] the test system is Mus musculus. The series can be described thus: Antinociceptive activity in CD1 albino mouse assessed as reduction of formalin-induced licking response in inflammatory phase at 32.08 mg/kg, ip preincubated for 4 hrs measured after 15 to 20 mins. Format: functional. More on the design: scale not given: the % may be the effect or the level left.
For series [21], the system named is Mus musculus. Briefly: Antinociceptive activity in CD1 albino mouse assessed as reduction of formalin-induced licking response in inflammatory phase at 32.08 mg/kg, ip preincubated for 4 hrs measured after 25 to 30 mins. The class given is functional. Further details: scale not given: the % may be the effect or the level left.
Series [22] concerns Mus musculus. Briefly: Local anesthetic activity in CD1 albino mouse assessed prolongation of time reaction at 1 % concentration after 20 secs by tail immersion test relative to vehicle control. The class given is functional. Put shortly: as §3
The test system of series [23] is Mus musculus. The series can be described thus: Anticonvulsant activity in CD1 albino mouse assessed as protection against subcutaneous pentylenetetrazole-induced seizures at 300 mg/kg, ip after 0.5 hrs. The class given is functional, organism-based. Put shortly:
as §4

For series [24], the system named is Mus musculus. The series can be described thus: Anticonvulsant activity in CD1 albino mouse assessed as protection against subcutaneous pentylenetetrazole-induced seizures at 300 mg/kg, ip after 4 hrs. Format: functional, organism-based. The procedure, abridged:
as §4

Series [25] relates to Mus musculus. Briefly: Neurotoxicity in CD1 albino mouse assessed as acute motor impairment at 100 to 300 mg/kg, ip after 0.5 hrs by rotarod test. Format: toxicity, organism-based. The note with it: in vivo. Put shortly:
as §1

Series [26] has as its system Mus musculus. The series can be described thus: Anticonvulsant activity in CD1 mouse assessed as protection against 32 mA-current- for 3 secs induced seizure at 100 mg/kg, ip after 0.25 hrs by 6Hz psychomotor seizure test. Format: functional. Put shortly:
(§5)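 Male CD-1 mice given 100 mg/kg ip in 0.5% methylcellulose, four per time point. Corneal stimulation at 32 mA, 0.2 ms monopolar rectangular pulses at 6 Hz for 3 s, from a constant-current device. A mouse was protected if it resumed normal exploratory behavior within 10 s. Reported as number protected over number tested.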

Series [27] deals with Mus musculus. The series can be described thus: Anticonvulsant activity in CD1 mouse assessed as protection against 32 mA-current- for 3 secs induced seizure at 100 mg/kg, ip after 2 hrs by 6Hz psychomotor seizure test. Format: functional, organism-based. The procedure, abridged: as §5
The test system of series [28] is Mus musculus. The series can be described thus: Anticonvulsant activity in ip dosed CD1 albino mouse assessed as protection against 32 mA-current- for 3 secs induced seizure by 6Hz psychomotor seizure test. The class given is functional. The procedure, abridged: (§6)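 6-Hz corneal stimulation at 32 mA (6 Hz, 3 s) in male CD-1 mice dosed ip. Groups of six received several doses until at least three points fell between 10 and 90% protection. […] PI = TD50/ED50 (rotarod).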

For series [29], the species on record is Mus musculus. The series can be described thus: Protection index, ratio of TD50 for CD1 albino mouse to ED50 for protection against 32 mA-current- for 3 secs induced seizure in CD1 albino mouse by 6Hz psychomotor seizure test. The procedure, abridged:
as §6

For series [30], the system named is Mus musculus. Briefly: Anticonvulsant activity in ip dosed CD1 albino mouse assessed as time to peak effect by 6Hz psychomotor seizure test. The class given is functional. Put shortly: as §6
For series [31], the system named is Mus musculus. The series can be described thus: Anticonvulsant activity in CD1 albino mouse assessed as protection against maximal electroshock-induced seizures at 300 mg/kg, ip after 4 hrs. Format: functional, organism-based.

Calls of active or inactive are those of the source. The calls are words filed in the database; no cut-off is given here.

With `CC1CC(=O)N(CC(=O)N2CCN(c3ccc(Cl)c(Cl)c3)CC2)C1=O` (stereo not drawn), the Activity entry is recorded as “Non-toxic” in the series on Mus musculus [1]; “Non-toxic” in the series with Mus musculus [2]; 61% in the series on Mus musculus [8]; 100% in the series on Mus musculus [9]; 95% with Mus musculus [10]; 95% in the series on Mus musculus [11]. Besides, in the series on Mus musculus [12], the Activity is listed as 14%. Also, the Time with Mus musculus [3] amounted to 1 h. Also, the ED50 came out at 54.1 mg/kg in the series on Mus musculus [4] and 75.6 mg/kg in the series with Mus musculus [13]. Moreover, the TD50 in [5] is 263 mg/kg. Besides, the “Ratio TD50/ED50” value in the series filed under Mus musculus [6] worked out at 3.48; with Mus musculus [7], 4.86. Moreover, in the series listed under Rattus norvegicus, the inhibition worked out at 33.4%. The minimal effective dose in the series with Mus musculus [14] worked out at 300 mg/kg; with Mus musculus [15], 100 mg/kg; with Mus musculus [16], 100 mg/kg; with Mus musculus [17] it was 100 mg/kg.

With `CC1CC(=O)N(CC(=O)N2CCN(c3ccc(Cl)cc3)CC2)C1=O` (stereo not drawn), the Activity result in the series on Mus musculus [1] is reported as “Non-toxic”; with Mus musculus [19] it was 76%; in the series on Mus musculus [20], 91%; in the series with Mus musculus [21] it was 86%; in the series on Mus musculus [12], 124%; in the series on Mus musculus [22], 26%. In the series with Mus musculus [18], the MTC was found to be 300 mg/kg. In addition, in the series with Mus musculus [3], the Time turned out to be 4 h. The 50% effective dose (ED50) was more than 250 mg/kg in the series with Mus musculus [4] and 32.1 mg/kg in the series with Mus musculus [13]. Besides, the TD50 in series [5] was more than 500 mg/kg. In addition, the “Ratio TD50/ED50” value in the series listed under Mus musculus [6] is recorded as more than 15.59; in the series with Mus musculus [7], more than 2. The same molecule registered an inhibition in the series listed under Rattus norvegicus of 20.9%. Further, the minimal effective dose in the series on Mus musculus [14] stood at 100 mg/kg; in the series on Mus musculus [15], 30 mg/kg. For the same molecule, the result with Mus musculus [23] and with Mus musculus [24] was inactive.

As for `CC1CC(=O)N(CC(=O)N2CCN(c3ccccc3Cl)CC2)C1=O` (stereo not drawn), in the series with Mus musculus [25], the MTC turned out to be 300 mg/kg. The figures for the Activity entry with Mus musculus [2] and with Mus musculus [26] were “Non-toxic” and 100%, respectively. Further, the result with Mus musculus [27], with Mus musculus [31] and in the series on Mus musculus [24] was inactive. The TD50 in series [5] is more than 500 mg/kg. In the series with Mus musculus [28], the ED50 is 152 mg/kg. Besides, in the series filed under Mus musculus [29], the “Ratio TD50/ED50” value is more than 3.29. The Time in the series on Mus musculus [30] was found to be 0.25 h. Further, the minimal effective dose in the series with Mus musculus [14] and with Mus musculus [16] was 300 mg/kg each time.
